{"data": "Published values gathered from unrelated publications", "cell line": "HepG2", "observed": "cell growth or viability", "note": "Compare with care: the assays were run in different laboratories."}
{"SMILES": "N=C(N)NCc1ccc(NC(=O)c2ccc(C(=O)Nc3ccc(C4=CCN(C(=N)N)CC4)cc3)cn2)cc1", "method": "MTS", "time": "24 h", "CC50 [µM]": 739}
{"SMILES": "CCOC(=O)c1c(C)ncn1CC(c1cn(C)c2ccc([N+](=O)[O-])cc12)c1cn(C)c2ccc([N+](=O)[O-])cc12", "method": "MTS", "time": "24 h", "CC50 [µM]": "> 20"}
{"SMILES": "N=C(N)NCc1ccc(NC(=O)c2ccc(C(=O)Nc3ccc(C4=CCN(C(=N)N)CC4)nn3)cc2)cc1", "method": "MTS", "time": "24 h", "CC50 [µM]": 326}
{"SMILES": "Cc1cn(CC(c2cn(C)c3ccccc23)c2cn(C)c3ccccc23)nn1", "method": "MTS", "time": "24 h", "CC50 [µM]": "> 20"}
{"SMILES": "O=C(NCCCN1CCOCC1)c1ccc(Nc2ncc(Cl)c(-c3ccc(Cl)s3)n2)cc1", "time": "44 h", "CC50 [µM]": 4.9}
{"SMILES": "COc1ccc(NC(=O)N2CCCCN3[C@H](CN(C)S(C)(=O)=O)[C@H](c4ccc(C#Cc5ccccc5)cc4)[C@@H]3C2)cc1", "CC50 [µM]": "> 40"}
{"SMILES": "CC(=O)Oc1ccccc1C(=O)O", "method": "ATP luminescence", "CC50 [µM]": "> 1000"}
{"SMILES": "COc1cc(/C=C/C(=O)CC(=O)/C=C/c2ccc(O)c(OC)c2)ccc1O", "method": "MTT", "time": "24 h", "CC50 [µM]": "~42"}
{"SMILES": "COC(=O)c1c(C)ncn1CC(c1c[nH]c2cc(Br)ccc12)c1c[nH]c2cc(Br)ccc12", "method": "MTS", "time": "24 h", "CC50 [µM]": "> 20"}
{"SMILES": "Cc1cnc(Nc2ccc(C(=O)N3CCC(N4CCCC4)CC3)cc2)nc1-c1ccc(Cl)s1", "time": "44 h", "CC50 [µM]": 10.5}
{"SMILES": "N=C(N)NCc1ccc(NC(=O)c2ccc(C(=O)Nc3ccc(C4=CCN(C(=N)N)CC4)cc3)nc2)cc1", "method": "MTS", "time": "24 h", "CC50 [µM]": "> 117"}
{"SMILES": "CCCCCCCCCCCC(=O)Nc1nc(N)nc2c1ncn2[C@H]1CO[C@@H](CO)O1", "CC50 [µM]": "> 100"}
{"SMILES": "CCc1ncn(CC(c2c[nH]c3ccc(C)cc23)c2c[nH]c3ccc(C)cc23)c1C(=O)OC", "method": "MTS", "time": "24 h", "CC50 [µM]": "> 20"}
{"SMILES": "Cc1cc(Nc2ccc(S(F)(F)(F)(F)F)cc2)n2ccnc2n1", "CC50 [µM]": "> 50"}
{"SMILES": "COC(=O)c1c(C)ncn1CC(c1c[nH]c2ccccc12)c1c[nH]c2ccccc12", "method": "MTS", "time": "24 h", "CC50 [µM]": "> 20"}
{"SMILES": "O=[N+]([O-])c1ccc(-c2nc3cccc(O)c3[nH]2)o1", "method": "resazurin", "time": "72 h", "CC50 [µM]": 37}
